Sampled rows, rich in hits. Any-hit rate of the full collection: about 6.8%.
ALR H2O2 inh = inhibitors of human ALR sulfhydryl oxidase, primary screen, biochemical, H2O2 detection, HRP-luminol luminescence, single point | FAD-linked sulfhydryl oxidase ALR (Homo sapiens), P55789 | purified ALR, DTT oxidation | inhibition, % (test concentration not listed) | 290,000 compounds, 3.8% hits | AID 485317, 2010;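 active = mean replicate inhibition above about 79%, with every replicate also reaching it, limit read from the data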
Target sequence (P55789 whole entry, looked up): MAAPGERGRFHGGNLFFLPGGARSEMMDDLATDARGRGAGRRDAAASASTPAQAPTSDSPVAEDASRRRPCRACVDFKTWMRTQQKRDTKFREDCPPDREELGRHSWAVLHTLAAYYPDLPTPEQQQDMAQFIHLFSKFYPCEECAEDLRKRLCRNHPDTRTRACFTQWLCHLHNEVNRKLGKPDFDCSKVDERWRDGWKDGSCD
HSF1 inh = HSF1 inhibitors in luciferase reporter cells, primary screen, cell-based, NIH3T3, luminescence; NIH3T3-HGL HSE-luciferase, MG132-induced, luminescence 8 h; active compounds read low; activity change, negative = inhibition, % at 7.5 µM (by protocol); 300,000 compounds, 0.77% hits; AID 2098, 2009;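 active = more than half of replicate wells show activity change below -50%, luminescence cut by over half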;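 also: luciferase reports HSF-1 transcriptional activity via heat shock element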
PHOSPHO1 block = PubChem AID 1565; recombinant PHOSPHO1, absorbance phosphatase assay; 290,000 compounds, 1.1% hits; Phosphoethanolamine/phosphocholine phosphatase (Homo sapiens), Q8TCT1; inhibition, % at 13.3 µM; in the data active = inhibition above about 60%
Target sequence (Q8TCT1 whole entry, looked up): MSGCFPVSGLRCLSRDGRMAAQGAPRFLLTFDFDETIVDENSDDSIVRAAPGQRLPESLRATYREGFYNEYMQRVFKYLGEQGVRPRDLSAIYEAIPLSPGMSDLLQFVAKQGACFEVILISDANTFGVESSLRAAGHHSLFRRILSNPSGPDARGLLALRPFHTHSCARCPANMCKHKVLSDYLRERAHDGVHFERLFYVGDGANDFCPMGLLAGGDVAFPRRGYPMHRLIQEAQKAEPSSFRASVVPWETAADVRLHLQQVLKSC
AI-2 QS modul = Vibrio harveyi AI-2 quorum sensing modulators, primary screen, JMH597 strain, luminescence/OD600 ratio | 300,000 compounds, 0.4% hits | AID 2094, 2009 | activity change, % at 7.5 µM | Vibrio harveyi JMH597 AI-2 luminescence/OD600 ratio, 9 h; active compounds read low; strain lacks LuxN and CqsS sensors; 0 = neutral-control median; in the data active = activity change below about -75%, passing the limit was not always enough;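 also: luminescence divided by OD600 gain over 9 h not by final OD600 alone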
HCV core dimer = inhibitors of HCV core protein dimerization, primary screen, biochemical, TR-FRET, high-throughput. TR-FRET GST/Flag-core106 dimerization, 1536-well. inhibition, % at 5 µM. 300,000 compounds, 0.33% hits;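 active = inhibition above the mean of all tested compounds plus 3 SD, set per screening campaign, cut at about 45% in these data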
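System: GST-tagged and Flag-tagged HCV core protein residues 1-106 / Input: core106 proteins, GST 13.5 nM and Flag 17 nM / Buffer or medium: KF-containing HEPES buffer, pH 7.45, DTT, CHAPS, BSA / Probe or stimulus: Eu-anti-GST and XL665-anti-Flag labelled anti-tag antibodies / Schedule: 4 h, 22.5 °C incubation / Technique: TR-FRET 671 and 617 nm emission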
HSF1 activator = HSF-1 activators, primary screen, NIH3T3-HGL cells, MG132 stress, luminescence, single point. AID 504408, 2011. 300,000 compounds, 1.7% hits. activation, % at 9 µM. NIH3T3-HGL HSF-1 luciferase reporter, 8 h; 100% = twice DMSO control signal;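 active = mean replicate activation of at least 50% with a set share of replicates each reaching 50%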
Large screens that a line does not name were inactive.

CC(C)c1ccc(S(=O)(=O)N2CCN(CC(=O)Nc3ccc(Cl)cc3F)CC2)cc1	none (no result: HSF1 inh, PHOSPHO1 block, AI-2 QS modul, HCV core dimer, HSF1 activator)
CCCCC1=CC2=C(c3ccco3)C(=O)C(C)(OC(=O)c3ccc(OC)cc3)C(=O)C2=CN1Cc1ccccc1 (configuration not stated)	none (no result: ALR H2O2 inh)
S=c1[nH]nc(-c2ccco2)n1/N=C/c1cccs1	none
Cc1ccc(S(=O)(=O)N(CC(=O)N(C(C)C)C(C)C)C(=O)N2CCN(C)CC2)cc1	none
COc1ccc(-c2nc(CSCC(=O)N3CCN(C4CCCCC4)CC3)c(C)o2)cc1OC	none (no result: ALR H2O2 inh, PHOSPHO1 block)
S=c1[nH]nc(-c2ccccc2)o1	PHOSPHO1 block 101 (no result: ALR H2O2 inh)
NNC(=O)CNC(c1ccccc1)c1cc(Br)ccc1NC(=O)c1ccccc1Br (configuration not stated)	none
O=c1cc(O)c2sc(Nc3ccc(F)cc3)nc2[nH]1	none
Cc1ccc(CN2CCN(CC(=O)NC(C)CCc3ccccc3)C2=O)cc1 (configuration not stated)	none
CN(C)c1ccc(NC(=O)CN2CCC(N3CCCCC3)CC2)cc1	ALR H2O2 inh 99
CC(Nc1ccc2c(c1)OCCO2)C(=O)Nc1ccc2c(c1)OCO2 (configuration not stated)	ALR H2O2 inh 96 (no result: HSF1 inh, HSF1 activator)
CSc1ccc(NC(=O)NCCN2CCc3ccccc3C2)cc1	ALR H2O2 inh 98
CCCC(=O)Nc1sc(C(=O)Nc2cccc(N)c2)c(C)c1C(=O)OC	ALR H2O2 inh 98, HSF1 inh -67
O=C(c1ccc(Cl)c(S(=O)(=O)N2CCCC2)c1)N1CCN(c2ncccn2)CC1	none
COc1ccc(-c2c(-c3ccc(O)cc3O)n[nH]c2C(F)(F)F)cc1	none (no result: ALR H2O2 inh)
COc1ccc(C(=O)N/N=C(\Cc2ncc[nH]2)c2ccccc2)cc1	ALR H2O2 inh 87
COc1ccc(NC2CCCN(C(=O)CCc3cccc(Cl)c3)C2)cc1 (configuration not stated)	none (no result: ALR H2O2 inh)
O=C(NCc1ccccn1)Nc1cccc([N+](=O)[O-])c1	none
Cc1nc(C(F)(F)F)nc(Nc2ccc(N=Nc3ccccc3)cc2)c1C#N	none
CCn1c(Cc2ccccc2)nnc1SCC(=O)Nc1ccccc1O	ALR H2O2 inh inconclusive, HSF1 activator 50.7
O=C(O)Cn1cc(C(=S)N2CCCCC2)c2ccccc21	ALR H2O2 inh 91
COc1ccc(CCn2c(C)ccc2C)cc1OC	HCV core dimer 47.4
CCN(CC)CCCn1c2c(c(SCC(=O)Nc3cccc(C(C)=O)c3)nc1=O)CCC2	ALR H2O2 inh 99.2 (no result: PHOSPHO1 block)
O=C1/C(=C/c2ccc(F)cc2)SC(=S)N1Nc1ncc(C(F)(F)F)cc1Cl	PHOSPHO1 block 86.4
O=C(Cc1cccs1)NCCc1csc(-c2ccccc2)n1	none (no result: ALR H2O2 inh)
Cn1c(CN2CCN(C(=O)c3ccco3)CC2)nc2cc([N+](=O)[O-])ccc21	PHOSPHO1 block 66
Cc1ccc(NC(=O)c2ccccc2N(C)S(=O)(=O)c2ccccc2)c(C)c1	HSF1 activator 65
Cc1ccc(/C=N/N=C/c2ccc(C)s2)s1	HSF1 activator 78 (no result: ALR H2O2 inh)
Cc1ccsc1C(=O)OCc1csc(-c2ccccc2)n1	HSF1 activator 59 (no result: ALR H2O2 inh)
Nc1c(S(=O)(=O)c2cccs2)c2nc3ccccc3nc2n1CCc1ccccc1	none
COc1cc(-c2nc(C(=O)NCC3CCCO3)cc3c2[nH]c2ccccc23)cc(OC)c1OC (configuration not stated)	ALR H2O2 inh 99
CCCCn1c(NC(=O)c2ccco2)c(S(=O)(=O)c2ccc(C)cc2)c2nc3ccccc3nc21	HSF1 activator 137.2 (no result: ALR H2O2 inh, HCV core dimer)
CCOc1ccc2nc(SCC(=O)N3c4ccccc4Sc4ccccc43)sc2c1	none
COc1cccc(C(=O)NC(c2ccccc2)C2CCCC2)c1 (configuration not stated)	HSF1 activator 68.9
O=C1SC(SCc2ccccc2)=N/C1=C\c1ccc(C(=O)O)cc1	none
CN(C)c1nc(N(C)C)nc(N(C#N)CN2C(=O)c3ccccc3S2(=O)=O)n1	none
COc1ccc(S(=O)(=O)Nc2cc(Sc3ncn[nH]3)c(O)c3ccccc23)cc1	PHOSPHO1 block 97.5 (no result: ALR H2O2 inh, HSF1 inh, AI-2 QS modul, HCV core dimer, HSF1 activator)
CCc1ccc(NC(=O)c2c(Cl)nc(C)c(Cl)c2C)cc1	none
CCOC(=O)c1ccc(NC(=O)CSc2nc(=O)n(CCN3CCOCC3)c3c2CCC3)cc1	none (no result: ALR H2O2 inh, PHOSPHO1 block)
CC(C)C(c1nnnn1Cc1ccc(F)cc1)N1CCN(c2ccc(O)cc2)CC1 (configuration not stated)	ALR H2O2 inh 100
COc1ccc(NC2CCCN(C(=O)CCCn3cncn3)C2)cc1 (configuration not stated)	ALR H2O2 inh 99
CC(=O)c1ccc(NC(=O)CC2Nc3cccc4cccc(c34)NC2=O)cc1 (configuration not stated)	none (no result: ALR H2O2 inh)
Cc1ccc(-n2cc(S(=O)(=O)c3ccc(C)cc3)[nH]c2=O)cc1	none
Cc1ccc(NC(=O)NNc2cccc(Cl)n2)cc1	none
CSc1ccc(NC(=O)CSc2nc3[nH]c(=O)cc(O)c3s2)cc1	ALR H2O2 inh 99.0 (no result: HSF1 inh, PHOSPHO1 block, AI-2 QS modul, HCV core dimer, HSF1 activator)
CC(=O)C1C(=O)c2c(cccc2[N+](=O)[O-])C1=Nc1ccc(S(N)(=O)=O)cc1 (configuration not stated)	HSF1 inh -91
CCOc1ccccc1Nc1nc2ccccc2[nH]1	ALR H2O2 inh 96.4
O=C(NCc1cccs1)c1ccccc1C(=O)NCc1cccs1	none
CCN(CC)c1ccc(NC(=O)c2ccc3c(c2)OCO3)cc1	ALR H2O2 inh 99 (no result: PHOSPHO1 block)
CCN(CC)C(=O)c1ccccc1NS(C)(=O)=O	none
COc1cccc(-n2nc(C(C)=O)c(C#N)c2-c2ccco2)c1	none
O=C(Nc1cccnc1)c1ccc([N+](=O)[O-])o1	AI-2 QS modul -108
O=S(=O)([O-])C(c1ccccc1)[n+]1ccccc1 (configuration not stated)	none (no result: PHOSPHO1 block)
CCOC(=O)C1=C(C)Nc2sc(C(=O)c3ccc(OC)cc3)c(N)c2C1c1ccc(C(=O)OC)cc1 (configuration not stated)	none
COc1ccc(N2CCN(C(=O)C3CCN(S(=O)(=O)c4cccs4)CC3)CC2)cc1	none
CCOC(=O)CCC(NC(=O)c1ccccc1C(=O)NC(CCC(=O)OCC)C(=O)OCC)C(=O)OCC (configuration not stated)	PHOSPHO1 block 65
C[C@@H](C(=O)Nc1ccc2c(c1)OCCO2)n1c(=O)[nH]c2ccccc2c1=O	HSF1 inh -77
CC(C)CN(C(=O)c1cccs1)C1CCS(=O)(=O)C1 (configuration not stated)	HSF1 activator 62.3 (no result: ALR H2O2 inh, PHOSPHO1 block, HCV core dimer)
CN1C2CCC1CC(NC(=O)c1cc(S(=O)(=O)N(C)C)c(Cl)cc1Cl)C2 (configuration not stated)	none (no result: HSF1 inh, PHOSPHO1 block, AI-2 QS modul, HCV core dimer, HSF1 activator)
O=C(CN1CCN(S(=O)(=O)c2ccc(Cl)cc2)CC1)NC1CCCC1	none
CN(C(=O)C1CCCC1)C1CCS(=O)(=O)C1 (configuration not stated)	none (no result: PHOSPHO1 block)
CSc1ccc(-c2nc(CSCC(=O)NCCCN3CCCC3=O)c(C)o2)cc1	ALR H2O2 inh 95
